Reference: ChEMBL document CHEMBL1154981, “Chemical constituents from the leaves and stems of Schisandra rubriflora” (J Nat Prod, 2010)
In brackets after ≈: the same amount, converted by molar mass.

Tests used:
K562 = assay: Cytotoxicity against human K562 cells after 48 hrs by SRB assay; assay type: functional, cell-based; settings: K562, 48 h
HepG2 = assay: Cytotoxicity against human HepG2 cells after 48 hrs by SRB assay; assay type: functional, cell-based; settings: HepG2, 48 h
[1] = Selectivity index, ratio of antiviral activity against HIV1-infected human C8166 cells over cytotoxicity against human C8166 cells; assay type: toxicity, cell-based; settings: uninfected and HIV-1-infected, read-out: Selectivity Index
[2] = test system: Human immunodeficiency virus 1; assay: Antiviral activity against HIV1-infected human C8166 cells; assay type: functional, organism-based; settings: Human immunodeficiency virus 1, C8166
Method in brief: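 Protection of C8166 cells from HIV-1 cytopathic effects, read as EC50. Run alongside the cytotoxicity measurement, with AZT as positive control.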

[3] = Cytotoxicity against human C8166 cells by MTT assay; assay type: cell-based
Method in brief: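 Uninfected C8166 cells scored for viability by MTT, giving CC50. Run in parallel with the HIV-1 cytopathic-effect assay, with AZT as reference.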

Row | SMILES | IC50 (K562) [µg/mL] | IC50 (HepG2) [µg/mL] | selectivity ratio [1] | EC50 [2] [µg/mL] | CC50 [3] [µg/mL]
1 | C[C@@H]1C(=O)O[C@H]2[C@@H]1O[C@]13O[C@@]4(CC[C@]5(C)C(=O)[C@](C)(O)[C@@]2(O)[C@H]15)C[C@]12OC(=O)C[C@H]1OC(C)(C)[C@@H]2[C@@H](O)C[C@H]4C3=O [SCHIRUBRIDILACTONE A] | > 5 | > 5 | 5.1 | 30.1 (≈ 52.2 µM) | 
2 | C/C(=C/[C@H]1O[C@]23O[C@@]4(CC[C@]5(C)C(=O)[C@](C)(O)[C@H]1[C@H]25)C[C@]12OC(=O)C[C@H]1OC(C)(C)[C@@H]2CC=C4C3=O)C(=O)O [SCHIRUBRIDILACTONE B] | > 5 | > 5 | 9 | 15.2 (≈ 28 µM) | 
3 | C[C@@H]1C(=O)[C@@]2(C)CC[C@]34C[C@]56OC(=O)C[C@H]5O[C@@](C)(CO)[C@@H]6CC[C@@]3(O)C(=O)[C@@]3(O[C@]5(C[C@H](C)C(=O)O5)[C@@H]1[C@H]32)O4 [SCHIRUBRIDILACTONE C] |  |  | 8.7 | 14.3 (≈ 25.5 µM) | 
4 | C[C@@H]1C(=O)O[C@H]2[C@@H]1O[C@]13O[C@@]4(CC[C@]5(C)C(=O)[C@@H](C)[C@H]2[C@H]15)C[C@]12OC(=O)C[C@H]1OC(C)(C)[C@@H]2C[C@@H]1O[C@@]14C3=O [SCHIRUBRIDILACTONE D] | > 5 | > 5 | 2.2 | 80.8 (≈ 149 µM) | 
5 | CC1(C)O[C@@H]2CC(=O)O[C@@]23C[C@]24CC[C@]5(C)C(=O)[C@](C)(O)[C@]6(O)[C@H]7OC(=O)[C@](C)(O)[C@H]7O[C@@](O2)(C(=O)C4=CC[C@@H]13)[C@@H]65 [SCHIRUBRIDILACTONE E] | > 5 | > 5 | 3.1 | 66.8 (≈ 116 µM) | 
6 | CC1=C[C@H]([C@H]2O[C@]34C(=CC[C@@H]3[C@@H]2C)[C@@H]2[C@H](O)C[C@H]3C(C)(C)O[C@@H]5CC(=O)O[C@@]53C[C@@]2(O)C[C@@H]4O)OC1=O [SCHIRUBRIDILACTONE F] | > 5 | > 5 | 3.5 | 50.1 (≈ 97 µM) | 
7 | Cc1cn([C@H]2C[C@H](N=[N+]=[N-])[C@@H](CO)O2)c(=O)[nH]c1=O [ZIDOVUDINE] |  |  |  |  | > 200
